Test results taken from ChEMBL document CHEMBL1131628 (J Med Chem, 1998).
“And” between values parts separate entries of the source, which are not always exact repeats. Equal entries are not always repeated. Blank lines part the entries; values can stand above or below the compound they belong to.

How the values were obtained:
Endothelin-1 receptor [1] = target: T1, Endothelin-1 receptor (Rattus norvegicus, UniProt P26684); assay: Binding affinity for endothelin A receptor by measuring its ability to displace [125I]ET1 from prolactin secreting rat pituitary cells(MMQ); type: cell-based, Pituitary gland cell
T1 sequence (P26684 whole entry): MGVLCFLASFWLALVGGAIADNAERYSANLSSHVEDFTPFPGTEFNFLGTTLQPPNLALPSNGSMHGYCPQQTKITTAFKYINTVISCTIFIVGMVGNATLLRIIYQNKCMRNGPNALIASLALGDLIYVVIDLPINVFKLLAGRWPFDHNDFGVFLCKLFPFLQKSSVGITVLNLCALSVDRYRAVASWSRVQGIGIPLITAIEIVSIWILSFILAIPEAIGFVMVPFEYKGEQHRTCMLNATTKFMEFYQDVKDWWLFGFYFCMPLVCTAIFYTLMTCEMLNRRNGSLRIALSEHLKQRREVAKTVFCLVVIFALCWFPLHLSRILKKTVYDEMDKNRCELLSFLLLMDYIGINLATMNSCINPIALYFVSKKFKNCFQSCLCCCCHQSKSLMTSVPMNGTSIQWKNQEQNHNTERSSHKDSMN

[2] = Pharmacokinetic profile-half life was evaluated in rats upon intravenous administration; type: ADME, organism-based; conditions: rat, in vivo
Procedure, shortened: (§1)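 Male Sprague-Dawley rats, n = 4 per group, 10 mg/kg iv (jugular slow bolus) or oral gavage, 10 mg/mL in ethanol–propylene glycol–D5W (20:30:50) with 1 equiv NaOH. Tail-vein plasma taken 0.1 (iv only) to 12 h, assayed by HPLC after extraction. AUC by trapezoidal rule extrapolated to infinity; T1/2 from terminal rate constant; F as oral/iv AUC.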

Endothelin-1 receptor [3] = target: T2, Endothelin-1 receptor (Homo sapiens, UniProt P25101); assay: Tested for binding affinity for human Endothelin A receptor by measuring its ability to displace [125I]-ET-1 from chinese hamster ovary cells(CHO); type: cell-based
T2 sequence (P25101 whole entry): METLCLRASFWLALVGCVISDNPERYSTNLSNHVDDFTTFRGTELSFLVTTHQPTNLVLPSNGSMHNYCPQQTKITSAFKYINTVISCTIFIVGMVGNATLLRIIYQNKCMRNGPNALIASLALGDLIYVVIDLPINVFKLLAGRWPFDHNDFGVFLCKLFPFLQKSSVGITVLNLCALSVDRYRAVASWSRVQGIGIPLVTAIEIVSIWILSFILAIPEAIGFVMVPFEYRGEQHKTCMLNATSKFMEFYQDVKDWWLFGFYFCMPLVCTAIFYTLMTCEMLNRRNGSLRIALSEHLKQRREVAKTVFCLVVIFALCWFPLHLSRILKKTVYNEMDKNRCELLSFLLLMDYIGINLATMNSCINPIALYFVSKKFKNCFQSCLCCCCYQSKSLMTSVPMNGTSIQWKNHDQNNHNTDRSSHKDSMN

[4] = Bioavailability in rat; type: ADME, organism-based; conditions: in vivo; procedure, shortened: as §1
[5] = target: T3, Endothelin receptor type B (Homo sapiens, UniProt P24530); assay: Tested for binding affinity for human Endothelin B receptor by measuring its ability to displace [125I]-ET-3 from chinese hamster ovary cells(CHO); type: cell-based
T3 sequence (P24530 whole entry): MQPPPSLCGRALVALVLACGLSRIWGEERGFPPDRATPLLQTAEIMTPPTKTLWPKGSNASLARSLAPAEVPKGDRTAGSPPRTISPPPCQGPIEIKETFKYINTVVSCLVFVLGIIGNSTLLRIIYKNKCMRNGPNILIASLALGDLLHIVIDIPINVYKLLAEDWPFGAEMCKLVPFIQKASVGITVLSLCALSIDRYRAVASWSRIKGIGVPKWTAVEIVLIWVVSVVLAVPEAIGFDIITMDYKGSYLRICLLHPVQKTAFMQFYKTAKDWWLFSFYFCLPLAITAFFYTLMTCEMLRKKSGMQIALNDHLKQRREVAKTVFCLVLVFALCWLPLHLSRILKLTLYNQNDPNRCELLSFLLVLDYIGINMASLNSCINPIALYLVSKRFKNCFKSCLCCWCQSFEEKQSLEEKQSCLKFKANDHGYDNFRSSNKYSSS

[6] = Pharmacokinetic profile AUC was evaluated in rats; type: ADME, organism-based; set-up: concentration or dose not given beside the values; conditions: rat, in vivo; procedure, shortened: as §1
[7] = target: T3, Endothelin receptor type B; assay: Tested for binding affinity for human Endothelin B receptor by measuring its ability to displace [125I]ET-3 from chinese hamster ovary cells(CHO); type: cell-based
[8] = Pharmacokinetic profile-half life was evaluated in rats upon oral administration; type: ADME, organism-based; conditions: rat, in vivo; procedure, shortened: as §1
[9] = Pharmacokinetic profile Cmax was evaluated in rats; type: ADME, organism-based; conditions: rat, in vivo; procedure, shortened: as §1
Endothelin-1 receptor [10] = target: T2, Endothelin-1 receptor; assay: Tested for binding affinity for human Endothelin A receptor by measuring its ability to displace [125I]ET1 from chinese hamster ovary cells(CHO); type: cell-based

Structure (SMILES): CCCCN(CCCC)C(=O)CN1C[C@H](c2ccc3c(c2)OCO3)[C@@H](C(=O)O)[C@@H]1CCCCC(F)(F)F
IC50 (Endothelin-1 receptor [1]): 4 nM

Structure (SMILES): CCCCN(CCCC)C(=O)CN1C[C@H](c2ccc3c(c2)OCO3)[C@@H](C(=O)O)[C@@H]1CCc1ncco1
IC50 (Endothelin-1 receptor [1]): 2.4 nM

Structure (SMILES): C/C=C/CC[C@H]1[C@H](C(=O)O)[C@@H](c2ccc3c(c2)OCO3)CN1CC(=O)N(CCCC)CCCC
IC50 (Endothelin-1 receptor [1]): 4.8 nM

Structure (SMILES): Cc1cc2c(cc1CC(=O)c1ccsc1S(=O)(=O)Nc1onc(C)c1Cl)OCO2
half-life [2]: 6.7 h
Ki (Endothelin-1 receptor [3]): 0.43 nM
bioavailability [4]: 60%
Ki [5]: > 4300 nM

Structure (SMILES): CCCCN(CCCC)C(=O)CN1C[C@H](c2ccc3c(c2)OCO3)[C@@H](C(=O)O)[C@@H]1CCc1ccccn1
AUC [6]: 780 ng·h/mL
IC50 (Endothelin-1 receptor [1]): 0.38 nM and 0.72 nM
half-life [2]: 2.8 h
IC50 [7]: 32000 nM
half-life [8]: 8.8 h
Cmax [9]: 580 ng/mL
IC50 (Endothelin-1 receptor [10]): 0.29 nM
bioavailability [4]: 21.1%

Structure (SMILES): COc1ccccc1Oc1c(NS(=O)(=O)c2ccc(C)cn2)nc(-c2ccnc(-c3nnn[nH]3)c2)nc1OCCO [CLAZOSENTAN]
half-life [2]: 0.8 h
Ki (Endothelin-1 receptor [3]): 0.13 nM
Ki [5]: 175 nM

Structure (SMILES): CCCCN(CCCC)C(=O)CN1C[C@H](c2ccc3c(c2)OCO3)[C@@H](C(=O)O)[C@@H]1CCC1SCCS1
IC50 (Endothelin-1 receptor [1]): 4.5 nM

Structure (SMILES): C/C=C(\C)CC[C@H]1[C@H](C(=O)O)[C@@H](c2ccc3c(c2)OCO3)CN1CC(=O)N(CCCC)CCCC
IC50 (Endothelin-1 receptor [1]): 3.3 nM

Structure (SMILES): CCCCN(CCCC)C(=O)CN1C[C@H](c2ccc3c(c2)OCO3)[C@@H](C(=O)O)[C@@H]1CCCC1OCCO1
IC50 (Endothelin-1 receptor [1]): 7 nM

Structure (SMILES): C=CCCC[C@H]1[C@H](C(=O)O)[C@@H](c2ccc3c(c2)OCO3)CN1CC(=O)N(CCCC)CCCC
IC50 (Endothelin-1 receptor [1]): 9.9 nM

Structure (SMILES): CCCCN(CCCC)C(=O)CN1C[C@H](c2ccc3c(c2)OCO3)[C@@H](C(=O)O)[C@@H]1CCC1OCCO1
IC50 (Endothelin-1 receptor [1]): 2.3 nM

Structure (SMILES): CCCCN(CCCC)C(=O)CN1C[C@H](c2ccc3c(c2)OCO3)[C@@H](C(=O)O)[C@@H]1CCc1ccoc1
IC50 (Endothelin-1 receptor [1]): 2.2 nM

Structure (SMILES): CCCCN(CCCC)C(=O)CN1C[C@H](c2ccc3c(c2)OCO3)[C@@H](C(=O)O)[C@@H]1CC(C)CCC (some centres not stated)
IC50 (Endothelin-1 receptor [1]): 3 nM

Structure (SMILES): CCCCN(CCCC)C(=O)CN1C[C@H](c2ccc3c(c2)OCO3)[C@@H](C(=O)O)[C@@H]1CCC(CC)CC
IC50 (Endothelin-1 receptor [1]): 22 nM

Structure (SMILES): CCCCC[C@H]1[C@H](C(=O)O)[C@@H](c2ccc3c(c2)OCO3)CN1CC(=O)N(CCCC)CCCC
IC50 (Endothelin-1 receptor [1]): 2.5 nM

The remaining compounds from weak to strong by IC50 (Endothelin-1 receptor [1]), led by results:

IC50 (Endothelin-1 receptor [1]): 2.2 nM
Structure (SMILES): CCCCN(CCCC)C(=O)CN1C[C@H](c2ccc3c(c2)OCO3)[C@@H](C(=O)O)[C@@H]1CCn1ccccc1=O

IC50 (Endothelin-1 receptor [1]): 2 nM
Structure (SMILES): CCCCN(CCCC)C(=O)CN1C[C@H](c2ccc3c(c2)OCO3)[C@@H](C(=O)O)[C@@H]1CCN1CCCCC1=O

IC50 (Endothelin-1 receptor [1]): 1.8 nM
Structure (SMILES): CCCCN(CCCC)C(=O)CN1C[C@H](c2ccc3c(c2)OCO3)[C@@H](C(=O)O)[C@@H]1CCC1CCCCO1 (some centres not stated)

IC50 (Endothelin-1 receptor [1]): 1.4 nM
Structure (SMILES): CCCCN(CCCC)C(=O)CN1C[C@H](c2ccc3c(c2)OCO3)[C@@H](C(=O)O)[C@@H]1CC(C)(C)C1OCCO1

IC50 (Endothelin-1 receptor [1]): 0.78 nM
Structure (SMILES): C/C=C\CC[C@H]1[C@H](C(=O)O)[C@@H](c2ccc3c(c2)OCO3)CN1CC(=O)N(CCCC)CCCC

IC50 (Endothelin-1 receptor [1]): 0.64 nM
Structure (SMILES): CCCCN(CCCC)C(=O)CN1C[C@H](c2ccc3c(c2)OCO3)[C@@H](C(=O)O)[C@@H]1CCC=C1CC1

AUC [6]: 3270 ng·h/mL
IC50 (Endothelin-1 receptor [1]): 0.56 nM
half-life [2]: 1.6 h
half-life [8]: 2.5 h
Cmax [9]: 1690 ng/mL
bioavailability [4]: 47.7%
Structure (SMILES): CCCCN(CCCC)C(=O)CN1C[C@H](c2cc(OC)c3c(c2)OCO3)[C@@H](C(=O)O)[C@@H]1CC(C)(C)CCC [ABT-546]

AUC [6]: 2090 ng·h/mL
IC50 (Endothelin-1 receptor [1]): 0.41 nM
half-life [2]: 1.5 h
IC50 [7]: 39700 nM
half-life [8]: 3.94 h
Cmax [9]: 660 ng/mL
IC50 (Endothelin-1 receptor [10]): 0.29 nM
bioavailability [4]: 27.8%
Structure (SMILES): C/C=C\C(C)(C)C[C@H]1[C@H](C(=O)O)[C@@H](c2cc(OC)c3c(c2)OCO3)CN1CC(=O)N(CCCC)CCCC
